Measurements from different studies.
Each line is one published result; the experiments were not run side by side.
Cell line: PC-3
Effect on: cell growth or viability

CCc1c(C)c2ccc(OCC(=O)NN=Cc3ccc([N+](=O)[O-])cc3)cc2oc1=O  viability (MTT; 31.25 µg/mL): 22.2%
COc1ccc(-c2cc(-c3ccccc3Cl)c3c(=O)[nH]c(=O)[nH]c3n2)cc1  IC50 (MTT; 48 h): 28.4 µM
Cc1c(Cc2ccccc2)c(=O)oc2c(C)c(OCC(=O)NN=Cc3ccccc3)ccc12  viability (MTT; 62.5 µg/mL): 26.3%
COc1cc2ncnc(Nc3ccc4c(c3)/C(=C/c3ccccc3)C(=O)N4C)c2cc1OC  IC50 (MTT): 37.9 µM
CC(=NNC(=O)COc1ccc2c(C)c(Cc3ccccc3)c(=O)oc2c1C)c1ccc(Br)cc1  viability (MTT; 250 µg/mL): 3.08%
COc1cc2ncnc(N(C)c3ccc4c(c3)/C(=C/c3ccccc3)C(=O)N4C)c2cc1OC (mixture of isomers)  IC50 (MTT): 39.2 µM
O=C(NO)c1ccc(CNc2nc3cccc(-c4ccc5c(c4)OCO5)n3n2)cc1  GI50 (SRB): 0.63 µM
COc1cc2ncnc(Nc3ccc4c(c3)/C(=C/c3ccccc3)C(=O)N4)c2cc1OC  IC50 (MTT): 4.17 µM
C=CC(=O)c1cccnc1Nc1cc(C(F)(F)F)ccc1OCc1ccccc1  GI50 (SRB; 48 h): 19 µM
CCc1c(C)c2ccc(OCC(=O)NNC(=S)Nc3ccccc3)c(C)c2oc1=O  viability (MTT; 1000 µg/mL): 2.47%
Cc1nc(NC(=O)N2CCC[C@H]2C(N)=O)sc1-c1ccnc(C(C)(C)C(F)(F)F)c1  IC50 (MTT): 47.7 µM
Cc1ccc(-c2cc(-c3ccc(N(C)C)cc3)c3c(=O)n(C)c(=O)n(C)c3n2)cc1  IC50 (MTT; 48 h): 21.5 µM
O=C(O)c1ccccc1Nc1cccc(C(F)(F)F)c1  GI50 (SRB; 48 h): > 30 µM
Cc1nc(Nc2ccc3c(c2)/C(=C/c2ccccc2Cl)C(=O)N3)c2ccccc2n1  IC50 (MTT): 2.45 µM
Cc1ccc(-c2cc(-c3ccc(N(C)C)cc3)c3c(=O)[nH]c(=O)[nH]c3n2)cc1  IC50 (MTT; 48 h): 17.4 µM
Cc1nc(Nc2ccc3c(c2)C(C)(C)C(=O)N3)c2ccccc2n1  IC50 (MTT): 34.3 µM
CCOc1ccc2c(C)c(CC)c(=O)oc2c1C  viability (MTT; 500 µg/mL): 7.6%
COc1ccc(-c2cc(-c3ccc(Cl)cc3)c3c(=O)[nH]c(=O)[nH]c3n2)cc1  IC50 (MTT; 48 h): 5.24 µM
Cc1c(Cc2ccccc2)c(=O)oc2c(C)c(OCC(=O)NN=Cc3ccc([N+](=O)[O-])cc3)ccc12  viability (MTT; 31.25 µg/mL): 31.3%
Cc1ccc(-c2cc(-c3ccc(Cl)c(F)c3)c3c(=O)n(C)c(=O)n(C)c3n2)cc1  IC50 (MTT; 48 h): 41.5 µM
CCc1c(C)c2ccc(OCc3nnc(S)n3N)c(C)c2oc1=O  viability (MTT; 500 µg/mL): 3.08%
CCCOc1nc(-c2cccc(O)c2)cc(-c2cc3cc(OC)ccc3nc2N2CCOCC2)c1C#N  IC50 (MTT; 72 h): 0.0639 µM
COc1ccc(-c2cc(-c3cccc(Br)c3)c3c(=O)[nH]c(=O)[nH]c3n2)cc1  IC50 (MTT; 48 h): 18.5 µM
Cc1c(Cc2ccccc2)c(=O)oc2c(C)c(OCC(=O)NN=Cc3ccc(Cl)cc3)ccc12  viability (MTT; 500 µg/mL): 5.27%
COc1ccc(-c2cc(-c3ccc(N(C)C)cc3)c3c(=O)n(C)c(=O)n(C)c3n2)cc1  IC50 (MTT; 48 h): 5.18 µM
O=C(O)c1cccnc1Nc1cccc(C(F)(F)F)c1  GI50 (SRB; 48 h): > 30 µM
